Assay outcomes from PubChem BioAssay.
Most compounds without a hit are left out; they make up all but 4% or so of the library.
E-sel inducer = E-selectin induction in HUVECs, primary screen, imaging, HUVEC, immunofluorescence imaging, single point. 0.37% of 260,000 active. activation, % at 7.58 µM. P16581. normalized: neutral wells 0, TNF-alpha wells 100;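 active = mean E-selectin-positive cell signal at least 10% of the positive control, reached in at least 60% of replicates, without over 20% cell loss; inconclusive = no rule given, readout overlaps actives, possibly toxicity-flagged; inactive = the rest, including those meeting only one limit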
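Assay system: HUVEC primary endothelial cells. Input: 3,000 HUVEC seeded per well. Doses: one compound dose added by pin transfer. Read-out basis: % PE-positive cells. Benchmarks: TNF-alpha high, DMSO low. Detection: immunofluorescence imaging. Buffer or medium: EGM-2, gelatin.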
Ecoli rRNA inh = reduced GFP signal of wild-type E. coli, primary screen, bacterial rRNA inhibitor project, GFP/RFP fluorescence, OD600, single point. E. coli WT GFP vs humanized-ribosome RFP mutants, 24 h; stronger effect = lower value; DMSO median 0, no signal -100. 1.6% of 350,000 active. GFP signal change (wild-type ribosome), % (test concentration not listed). AID 720706, 2013;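 active = significant combined selectivity score with lowered wild-type GFP, culture density cut under 30%, mutant RFP and density less affected; inactive = any of these conditions unmet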
Statin myotox sup = suppressors of statin myotoxicity in C2C12 myotubes, primary screen, cell-based, single point, plate reader; rescue of ATP level, % at 7.49 µM; C2C12 myotubes + simvastatin, ATP luminescence, 48 h; scaled: DMSO 0, geranylgeraniol control 100; AID 602340, 2012; 0.78% of 330,000 active;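 active = mean ATP rescue above about 67%, or every replicate alone reaching that limit, limit read from the data, passing the limit was not always enough; inconclusive = no clear call, values can overlap the other calls; inactive = mean under the limit and some replicate under it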;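 note: myotubes were challenged with 10 µM simvastatin during compound exposure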
SIRT5 block = SIRT5 desuccinylase inhibitors, primary screen, biochemical, fluorescence imaging, single point, set 5. NAD-dependent protein deacylase sirtuin-5, mitochondrial (Homo sapiens), Q9NXA8. Purified SirT5, succinyl-peptide AMC, trypsin-coupled fluorescence. inhibition, % at 15 µM. 1.1% of 330,000 active. AID 652115, 2013; in the data active = inhibition above about 15%; inconclusive = no clear call, values can overlap the other calls
FGF22 binding = binders of human FGF22 protein, primary screen, FGF22 synaptogenesis inhibitor project, biophysical, thermal shift, single point. Fibroblast growth factor 22 (Homo sapiens), Q9HCT0. recombinant FGF22 thermal shift, SYPRO orange fluorescence; percent of sucrose octasulfate shift, DMSO zero. activity (Tm shift, normalised), % at 9.99 µM. 1.5% of 340,000 active;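 active = mean Tm shift, scaled 0 neutral to 100 positive control, at about 1.3% or above, every replicate too, limit read from the data; inconclusive = no clear call, values can overlap the other calls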
Target sequence (Q9HCT0 whole entry, looked up): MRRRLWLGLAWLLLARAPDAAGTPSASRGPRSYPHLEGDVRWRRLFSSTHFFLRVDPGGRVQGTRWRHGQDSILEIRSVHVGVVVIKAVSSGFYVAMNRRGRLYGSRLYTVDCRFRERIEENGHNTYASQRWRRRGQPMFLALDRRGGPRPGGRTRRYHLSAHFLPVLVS
FN deposit inh = inhibitors of fibronectin matrix deposition, primary screen, AH1F cells, Alexa488-fibronectin fluorescence, plate reader; AH1F fibroblasts, overnight; inhibition, % at 12.6 µM; 0.086% of 350,000 active; AID 743247, 2014;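 active = mean inhibition across replicates of 30% or more, regardless of how many single replicates reach that level; inconclusive = mean under 30% yet at least half of replicates reach 30%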
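Test system: AH1F fibroblast monolayer depositing Alexa488-labelled fibronectin into matrix. Input: 10000 cells per well. Technique: fluorescence, ex 485 nm, em 525 nm. Buffer or medium: DMEM plus 2% serum, read in PBS. Timing: 1 h cell adhesion before compound, then overnight fibronectin incubation. Compound: single dose, pinned. Read-out basis: inhibition from reduced deposited-fibronectin fluorescence.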
AID977621 = growth inhibition of wild-type GFP E. coli, dose response, H69 mutant RFP, cherry-pick; shares compounds with Ecoli rRNA inh; activity change, negative = inhibition at 50 µM; 1,900 tested, under 10 active; E. coli wild-type GFP strain growth, fluorescence, 24 h;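 active = Wild-type ribosome reporter drop at least double the humanized mutant ribosome reporter drop, growth loss under a set limit; inconclusive = no clear call, values can overlap the other calls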;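 note: wild-type GFP and H69 mutant RFP strains grown together 50/50 in each well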
AID977628 = E. coli growth inhibition, wild-type GFP versus h24 humanized RFP strain, dose response, h24 mutant RFP vs wild-type GFP, cherry-pick | shares compounds with Ecoli rRNA inh | E. coli WT GFP strain growth, fluorescence, 24 h | activity change, negative = inhibition at 50 µM | 1,900 tested, under 10 active;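 active = compound lowering the normal-ribosome reporter at least twice as much as the humanized-ribosome reporter, growth loss under a set limit; inconclusive = no clear call, values can overlap the other calls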;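 note: wild-type GFP and h24 humanized RFP strains co-cultured 1 to 1 per well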
Each line names hits and unclear results; the compound was inactive in the other large screens (follow-up assays come after a bar, where shown).

Cc1c(O)nc(SC2CC(=O)N(c3ccccc3)C2=O)[nH]c1=O (centres undefined)	none (no result: E-sel inducer, Ecoli rRNA inh, Statin myotox sup, SIRT5 block, FGF22 binding)
COc1cccc(CNC(=O)CCC2CCCN(C(=O)c3cc4ccccc4o3)C2)c1 (centres undefined)	Ecoli rRNA inh -32 | AID977621 inactive
CCc1nc2ccc(C(=O)Nc3cc(-c4ccccc4)ccc3OC)cn2c1N(C)Cc1ccc(OC)cc1	none (no result: FN deposit inh)
COc1cc(CC(=O)Nc2nc(C)cs2)cc(OC)c1OC	Ecoli rRNA inh -19 (no result: FN deposit inh) | AID977621 inactive | AID977628 inactive
O=C(COc1ccccc1Cl)Nc1nc(-c2ccncc2)cs1	Ecoli rRNA inh -20 | AID977621 inactive | AID977628 inactive
CC(NC(=O)c1ccncc1)c1ccc(Cl)cc1Cl (centres undefined)	Ecoli rRNA inh -33 | AID977621 inactive | AID977628 inactive
COc1ccc(Cl)cc1NC(=O)CN(C)CC(=O)Nc1ccccc1-c1ccccc1	Ecoli rRNA inh -24 | AID977621 inactive
COc1ccc2c3c(n(C)c2c1)[C@H](CO)N(Cc1ccccc1OC)CC31CN(C(=O)C2CC2)C1	none (no result: E-sel inducer, Statin myotox sup, SIRT5 block, FGF22 binding, FN deposit inh)
NC(=O)C1CCN(CC(=O)Nc2ccccc2Sc2ccc(Cl)cc2)CC1	none (no result: E-sel inducer, Statin myotox sup)
CO[C@@H]1CN(C)C(=O)c2ccc(NS(C)(=O)=O)cc2OC[C@@H](C)N(CC2CCOCC2)C[C@H]1C	none
Cc1ccc2nc(N(CCN(C)C)C(=O)C3CCN(S(=O)(=O)c4cccs4)CC3)sc2c1	Ecoli rRNA inh -11 (no result: E-sel inducer, SIRT5 block) | AID977621 inconclusive
COc1ccc(C(=O)N/N=C/c2ccc(OC)c(CN3CCCc4ccccc43)c2)cc1	none (no result: E-sel inducer, Ecoli rRNA inh, SIRT5 block, FGF22 binding, FN deposit inh)
